Source: ChEMBL document CHEMBL5653624 (Biochem Pharmacol, 2016)
Active and inactive are the calls of the source. No cut-off for these calls is given here.

Legend:
Lung [1] = assay: Antiinflammatory activity in C57bl/6 mouse precision-cut lung slices assessed as down regulation of LPS/IFNgamma-induced iNOS gene expression at 1 to 10 uM preincubated for 20 hrs followed by LPS/IFNgamma stimulation and measured after 4 hrs by RT-qPCR analysis; type: functional, tissue-based; conditions: dose 1-10 µM, time 24.0 hrs
Summary of the method: (§1)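 PCLS, 250 μm thick, cut from agarose-filled lungs of male C57bl/6 mice (24–28 g, 8–10 weeks). Three slices per well at 37 °C, 5% CO2. Slices received RGFP966 at 1 and 10 μM final for 20 h, with 10 ng/ml LPS and 10 ng/ml IFNγ stimulation. RNA isolated; RT-qPCR fold change versus LPS/IFNγ control by 2−ΔΔCt. Mean ± SD, n = 3–5.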

[2] = biological target: T1, Histone deacetylase 3 (Mus musculus) (UniProt O88895); assay: Inhibition of HDAC3 in mouse RAW-Blue cells assessed as reduction in LPS/IFNgamma-induced NF-kappaB p65 transcriptional activity preincubated for 16 hrs followed by LPS/IFNgamma stimulation and measured after 4 hrs by SEAP reporter gene assay; type: cell-based; conditions: time 20.0 hrs
T1 sequence (whole entry): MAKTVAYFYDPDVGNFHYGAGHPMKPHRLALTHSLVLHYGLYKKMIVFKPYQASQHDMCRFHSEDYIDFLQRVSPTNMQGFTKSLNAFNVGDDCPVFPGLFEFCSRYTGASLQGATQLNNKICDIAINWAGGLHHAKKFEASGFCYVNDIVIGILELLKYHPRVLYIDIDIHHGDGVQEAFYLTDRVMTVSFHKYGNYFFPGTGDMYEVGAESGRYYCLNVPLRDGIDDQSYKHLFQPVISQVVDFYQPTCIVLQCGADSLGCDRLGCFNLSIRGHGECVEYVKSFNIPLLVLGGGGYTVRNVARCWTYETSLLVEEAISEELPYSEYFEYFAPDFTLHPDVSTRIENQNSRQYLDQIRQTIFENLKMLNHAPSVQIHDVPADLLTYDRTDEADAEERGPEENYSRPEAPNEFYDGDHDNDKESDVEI
Summary of the method: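 RAW-Blue cells (RAW 264.7-derived, stably expressing an NF-κB/AP-1-inducible secreted embryonic alkaline phosphatase) exposed to inhibitor for 20 h total, with 10 ng/ml LPS plus 10 ng/ml IFNγ added for the final 4 h. Supernatant mixed with QUANTI-Blue medium, 37 °C 1–2 h in the dark, absorbance 630 nm; reported as % of control.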

[3] = biological target: T1, Histone deacetylase 3 (Mus musculus); assay: Effect on HDAC3 nuclear localization in LPS/IFNgamma-stimulated mouse RAW264.7 cells preincubated for 20 hrs followed by LPS/IFNgamma stimulation and measured after 1 hr by Western blot analysis; type: cell-based
Summary of the method: (§2)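 RAW 264.7 cells treated for 20 h, then 1 h LPS/IFNγ, and fractionated into nuclear and cytosolic parts. Fractions immunoblotted, with PARP-1 and β-actin as internal controls. Densitometry with vehicle control set at 100%. Mean ± SD of 3–4 independent experiments.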

Lung [4] = assay: Antiinflammatory activity in C57bl/6 mouse precision-cut lung slices assessed as down regulation of LPS/IFNgamma-induced IL-12b gene expression at 1 to 10 uM preincubated for 20 hrs followed by LPS/IFNgamma stimulation and measured after 4 hrs by RT-qPCR analysis; type: functional, tissue-based; conditions: dose 1-10 µM, time 24.0 hrs; summary of the method: as §1
HBE [5] = assay: Antiinflammatory activity in HBE cells assessed as effect on LPS/IFNgamma-induced IL-10 gene expression at 2 uM […] by RT-qPCR analysis; type: functional, cell-based; conditions: Homo sapiens
Summary of the method: (§3)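 HBE cells (passage 73–103) or immortalized hASM cells (2–3 donors, passage 27–35), serum-starved. Then 2 μM RGFP966 for 20 h, with LPS/IFNγ for the last 4 h. Total RNA isolated; RT-qPCR by 2−ΔΔCt, fold change versus LPS/IFNγ control. Mean ± SD of 3–5 independent experiments.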

[6] = Cytotoxicity against HBE cells assessed as reduction in cell viability at 2 uM measured after 20 hrs by MTS assay; type: toxicity, cell-based; conditions: human
Summary of the method: (§4)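 MTS viability assay. RAW 264.7 cells seeded at 25,000 cells/cm2; HBE and hASM cells at 70% confluency and serum-starved for 24 h. Exposure for 20 h with LPS/IFNγ stimulation. MTS reagent added for 1 h at 37 °C in the dark, absorbance read at 490 nm. LPS/IFNγ-stimulated cells without inhibitor set at 100%.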

[7] = biological target: Histone deacetylase 1 (Mus musculus) (UniProt O09106); assay: Effect on HDAC1 nuclear localization in LPS/IFNgamma-stimulated mouse RAW264.7 cells preincubated for 20 hrs followed by LPS/IFNgamma stimulation and measured after 1 hr by Western blot analysis; type: cell-based; summary of the method: as §2
Sequence of Histone deacetylase 1 (Mus musculus) (O09106 whole entry): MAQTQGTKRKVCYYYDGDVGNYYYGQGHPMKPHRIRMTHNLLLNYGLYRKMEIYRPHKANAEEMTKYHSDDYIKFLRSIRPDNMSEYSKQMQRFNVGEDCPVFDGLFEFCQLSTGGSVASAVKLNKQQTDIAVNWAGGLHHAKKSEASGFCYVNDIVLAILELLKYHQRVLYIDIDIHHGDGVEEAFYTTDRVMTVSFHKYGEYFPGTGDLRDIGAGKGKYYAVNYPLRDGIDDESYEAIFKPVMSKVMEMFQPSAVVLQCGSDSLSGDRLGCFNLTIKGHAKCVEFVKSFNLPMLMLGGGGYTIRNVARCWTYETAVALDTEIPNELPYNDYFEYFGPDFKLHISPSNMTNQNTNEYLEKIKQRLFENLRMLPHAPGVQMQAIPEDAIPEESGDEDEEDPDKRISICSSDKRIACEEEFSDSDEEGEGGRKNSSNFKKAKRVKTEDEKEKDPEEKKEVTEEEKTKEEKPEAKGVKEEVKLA

HBE [8] = assay: Antiinflammatory activity in HBE cells assessed as up regulation of LPS/IFNgamma-induced IL-6 gene expression at 2 uM […] by RT-qPCR analysis; type: functional, cell-based; conditions: Homo sapiens; summary of the method: as §3
RAW264.7 [9] = assay: Antiinflammatory activity in LPS/IFNgamma-stimulated mouse RAW264.7 cells assessed as effect on NF-kappaB p65 mRNA expression preincubated for 20 hrs followed by LPS/IFNgamma stimulation and measured after 4 hrs by RT-qPCR analysis; type: functional, cell-based; conditions: time 24.0 hrs
HASMC [10] = assay: Antiinflammatory activity in HASMC cells assessed as effect on LPS/IFNgamma-induced IL-12b gene expression at 2 uM […] and measured after 4 hrs by RT-qPCR analysis; type: functional, cell-based; conditions: Homo sapiens; summary of the method: as §3
HASMC [11] = assay: Cytotoxicity against HASMC cells assessed as reduction in cell viability at 2 uM measured after 20 hrs by MTS assay; type: toxicity, cell-based; conditions: human; summary of the method: as §4
RAW264.7 [12] = assay: Antiinflammatory activity in mouse RAW264.7 cells assessed as effect on LPS/IFNgamma-induced TNFalpha gene expression at 1 uM preincubated for 20 hrs followed by LPS/IFNgamma stimulation and measured after 4 hrs by RT-qPCR analysis; type: functional, cell-based; conditions: time 24.0 hrs
Summary of the method: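 RAW 264.7 macrophages in DMEM/10% FBS received 1 μM RGFP966 for 20 h, with LPS/IFNγ for the last 4 h. Washed with cold DPBS, total RNA isolated, integrity checked by 28S/18S. RT-qPCR by comparative Ct (2−ΔΔCt), fold change versus LPS/IFNγ control. Mean ± SD of 3–5 independent experiments.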

Lung [13] = assay: Antiinflammatory activity in C57bl/6 mouse precision-cut lung slices assessed as upregulation of LPS/IFNgamma-induced Fizz1 gene expression at 1 to 10 uM preincubated for 20 hrs followed by LPS/IFNgamma stimulation and measured after 4 hrs by RT-qPCR analysis; type: functional, tissue-based; conditions: dose 1-10 µM, time 24.0 hrs; summary of the method: as §1
[14] = biological target: T1, Histone deacetylase 3 (Mus musculus); assay: Inhibition of HDAC3 in mouse RAW264.7 cells assessed as effect on LPS/IFNgamma-induced NF-kappaB p65 acetylation level preincubated for 20 hrs followed by LPS/IFNgamma stimulation and measured after 1 hr by Western blot analysis
Lung [15] = assay: Antiinflammatory activity in C57bl/6 mouse precision-cut lung slices assessed as upregulation of LPS/IFNgamma-induced IL-1beta gene expression at 1 to 10 uM preincubated for 20 hrs followed by LPS/IFNgamma stimulation and measured after 4 hrs by RT-qPCR analysis relative to control; type: functional; conditions: dose 1-10 µM; time 24 hrs; summary of the method: as §1
[16] = biological target: T1, Histone deacetylase 3 (Mus musculus); assay: Inhibition of HDAC3 in mouse RAW264.7 cells assessed as effect on LPS/IFNgamma-induced IkappaBalpha activation preincubated for 20 hrs followed by LPS/IFNgamma stimulation and measured after 1 hr by Western blot analysis; type: cell-based

inhibition [2]: Active
Activity [3]: inactive
Activity [7]: inactive
inhibition [14]: inactive
inhibition [16]: inactive
Compound: Nc1cc(F)ccc1NC(=O)/C=C/c1cnn(C/C=C/c2ccccc2)c1
Activity (Lung [1]): Active
Activity (Lung [4]): Active
Activity (HBE [5]): inactive
Activity [6]: Non-Toxic
Activity (HBE [8]): Active
Activity (RAW264.7 [9]): inactive
Activity (HASMC [10]): inactive
Activity (HASMC [11]): Non-Toxic
Activity (RAW264.7 [12]): inactive
Activity (Lung [13]): Active
fold change (FC) (Lung [15]): >2
